Results taken from article PMC7564327 (Acta Pharmaceutica Sinica. B, 2020).
Counter-ions that a name gives are not always drawn. Values belong to the molecule of their own block, whether it stands above or below them.

Tests used:
mice kidney slices = assay: In vitro uptake of TDE in mice kidney slices; format: in vitro ADME, Kunming mice; conditions: TDE 10 μmol/L
Procedure, shortened: (§1)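 Kunming mice (20–25 g, fasted 12 h) were anaesthetised with urethane, and kidney or liver was decapsulated into ice-cold oxygenated buffer at pH 7.5. Slices of about 30 mg were preincubated 5 min under carbogen at 4 or 37 °C. They were then incubated with 10 μmol/L test compound for 5, 10 or 30 min, with or without reference OAT1/OAT3 or OATP inhibitors or co-ingredients. Slices were then washed, blotted, weighed and homogenised, then extracted with methanol and an internal standard for HPLC–MS.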

hOAT3 = target: T1, hOAT3 (Homo sapiens, UniProt Q8TCC7); assay: Cellular uptake and kinetics in S2-hOAT3 vs Mock cells; format: in vitro ADME
T1 sequence (Q8TCC7 1-542): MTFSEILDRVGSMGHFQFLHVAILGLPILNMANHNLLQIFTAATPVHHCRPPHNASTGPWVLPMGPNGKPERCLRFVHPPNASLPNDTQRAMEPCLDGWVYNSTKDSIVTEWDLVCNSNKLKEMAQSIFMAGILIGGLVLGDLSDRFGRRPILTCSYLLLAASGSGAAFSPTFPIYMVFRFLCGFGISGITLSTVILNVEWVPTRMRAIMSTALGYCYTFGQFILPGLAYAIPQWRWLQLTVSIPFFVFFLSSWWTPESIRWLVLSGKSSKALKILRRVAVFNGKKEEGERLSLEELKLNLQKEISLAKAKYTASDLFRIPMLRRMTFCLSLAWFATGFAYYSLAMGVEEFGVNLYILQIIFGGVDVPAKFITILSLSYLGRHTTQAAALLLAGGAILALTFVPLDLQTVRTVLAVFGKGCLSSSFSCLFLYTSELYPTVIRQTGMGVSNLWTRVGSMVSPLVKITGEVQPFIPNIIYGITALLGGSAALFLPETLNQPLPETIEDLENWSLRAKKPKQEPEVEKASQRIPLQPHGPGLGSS

hOATP1B3 = target: T2, hOATP1B3 (Homo sapiens, UniProt Q9NPD5); assay: Cellular uptake and kinetics in HEK293-hOATP1B3 vs Mock cells; format: in vitro ADME
T2 sequence (Q9NPD5 1-702): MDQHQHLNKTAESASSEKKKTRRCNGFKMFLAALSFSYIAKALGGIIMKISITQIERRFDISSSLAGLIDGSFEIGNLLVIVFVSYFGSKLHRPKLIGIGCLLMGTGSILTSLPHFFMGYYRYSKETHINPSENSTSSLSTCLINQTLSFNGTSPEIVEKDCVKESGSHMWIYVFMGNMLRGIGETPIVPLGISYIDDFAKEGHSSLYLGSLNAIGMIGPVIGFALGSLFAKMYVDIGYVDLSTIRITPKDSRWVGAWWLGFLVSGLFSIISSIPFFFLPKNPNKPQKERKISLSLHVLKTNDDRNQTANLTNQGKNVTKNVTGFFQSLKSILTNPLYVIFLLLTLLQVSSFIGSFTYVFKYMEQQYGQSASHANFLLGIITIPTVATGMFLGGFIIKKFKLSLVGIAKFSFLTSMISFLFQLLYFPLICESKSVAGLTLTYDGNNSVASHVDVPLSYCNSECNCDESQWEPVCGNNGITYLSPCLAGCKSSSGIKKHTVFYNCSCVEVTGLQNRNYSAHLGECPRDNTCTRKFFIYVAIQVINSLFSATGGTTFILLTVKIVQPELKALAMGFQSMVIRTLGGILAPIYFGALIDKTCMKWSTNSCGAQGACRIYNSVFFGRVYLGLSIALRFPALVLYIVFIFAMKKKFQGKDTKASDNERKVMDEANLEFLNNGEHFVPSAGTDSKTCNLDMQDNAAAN
Procedure, shortened: (§2)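 Transfected cells and matching Mock cells were seeded at 2 × 10⁵ cells/mL and grown 2 days. After a DPBS (pH 7.4) wash and 10 min preincubation at 37 °C, cells took up 100 μmol/L test compound for 2–5 min at 37 °C. Uptake was stopped with three ice-cold DPBS washes, followed by methanol extraction and HPLC–MS. Values were normalised to BCA protein and compared with Mock.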

mice liver slices = assay: In vitro uptake of TDE in mice liver slices; format: in vitro ADME, Kunming mice; conditions: TDE 10 μmol/L
Procedure, shortened: as §1

hOATP1B1 = target: T3, hOATP1B1 (Homo sapiens, UniProt Q9Y6L6); assay: Cellular uptake and kinetics in HEK293-hOATP1B1 vs Mock cells; format: in vitro ADME
T3 sequence (Q9Y6L6 1-691): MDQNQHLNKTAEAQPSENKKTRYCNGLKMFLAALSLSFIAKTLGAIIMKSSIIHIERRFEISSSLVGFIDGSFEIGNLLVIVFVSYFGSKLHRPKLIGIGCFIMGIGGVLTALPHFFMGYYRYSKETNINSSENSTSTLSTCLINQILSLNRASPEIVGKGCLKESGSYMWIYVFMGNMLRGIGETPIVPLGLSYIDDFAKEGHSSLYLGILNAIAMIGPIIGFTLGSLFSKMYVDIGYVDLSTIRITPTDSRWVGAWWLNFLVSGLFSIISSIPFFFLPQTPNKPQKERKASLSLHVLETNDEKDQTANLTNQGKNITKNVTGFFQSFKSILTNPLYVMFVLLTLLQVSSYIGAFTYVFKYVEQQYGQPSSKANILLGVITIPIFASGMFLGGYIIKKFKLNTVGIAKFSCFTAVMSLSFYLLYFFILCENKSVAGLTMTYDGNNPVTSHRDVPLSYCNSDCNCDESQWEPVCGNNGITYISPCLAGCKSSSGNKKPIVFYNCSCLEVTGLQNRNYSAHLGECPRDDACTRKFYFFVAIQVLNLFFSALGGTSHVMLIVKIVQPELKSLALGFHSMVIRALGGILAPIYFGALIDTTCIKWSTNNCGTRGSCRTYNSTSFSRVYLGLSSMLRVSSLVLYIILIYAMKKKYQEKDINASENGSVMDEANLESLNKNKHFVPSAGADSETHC

hOAT1 = target: T4, hOAT1 (Homo sapiens, UniProt Q4U2R8); assay: Cellular uptake in MDCK-hOAT1 vs Mock cells; format: in vitro ADME; conditions: 100 μmol/L, substrate if >2-fold of wild type
T4 sequence (Q4U2R8 1-563): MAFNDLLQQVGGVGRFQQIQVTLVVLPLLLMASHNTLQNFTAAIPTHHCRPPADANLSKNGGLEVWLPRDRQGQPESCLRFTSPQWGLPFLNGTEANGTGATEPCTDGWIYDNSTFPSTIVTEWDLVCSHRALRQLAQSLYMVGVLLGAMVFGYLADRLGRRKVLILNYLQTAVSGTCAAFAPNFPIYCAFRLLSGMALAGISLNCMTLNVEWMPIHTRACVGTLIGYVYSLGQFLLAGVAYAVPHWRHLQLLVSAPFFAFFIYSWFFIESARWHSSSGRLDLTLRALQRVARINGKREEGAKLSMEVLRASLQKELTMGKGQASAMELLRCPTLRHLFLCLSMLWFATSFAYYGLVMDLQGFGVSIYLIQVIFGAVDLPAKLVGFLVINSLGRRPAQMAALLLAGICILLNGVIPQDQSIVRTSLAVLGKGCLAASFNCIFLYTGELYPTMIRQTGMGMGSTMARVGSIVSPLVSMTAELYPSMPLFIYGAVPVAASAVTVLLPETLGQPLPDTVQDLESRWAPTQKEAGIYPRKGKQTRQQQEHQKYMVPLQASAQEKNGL
Procedure, shortened: as §2

hOATP2B1 = target: T5, hOATP2B1 (Homo sapiens, UniProt O94956); assay: Cellular uptake in HEK293-hOATP2B1 vs Mock cells; format: in vitro ADME
T5 sequence (O94956 1-709): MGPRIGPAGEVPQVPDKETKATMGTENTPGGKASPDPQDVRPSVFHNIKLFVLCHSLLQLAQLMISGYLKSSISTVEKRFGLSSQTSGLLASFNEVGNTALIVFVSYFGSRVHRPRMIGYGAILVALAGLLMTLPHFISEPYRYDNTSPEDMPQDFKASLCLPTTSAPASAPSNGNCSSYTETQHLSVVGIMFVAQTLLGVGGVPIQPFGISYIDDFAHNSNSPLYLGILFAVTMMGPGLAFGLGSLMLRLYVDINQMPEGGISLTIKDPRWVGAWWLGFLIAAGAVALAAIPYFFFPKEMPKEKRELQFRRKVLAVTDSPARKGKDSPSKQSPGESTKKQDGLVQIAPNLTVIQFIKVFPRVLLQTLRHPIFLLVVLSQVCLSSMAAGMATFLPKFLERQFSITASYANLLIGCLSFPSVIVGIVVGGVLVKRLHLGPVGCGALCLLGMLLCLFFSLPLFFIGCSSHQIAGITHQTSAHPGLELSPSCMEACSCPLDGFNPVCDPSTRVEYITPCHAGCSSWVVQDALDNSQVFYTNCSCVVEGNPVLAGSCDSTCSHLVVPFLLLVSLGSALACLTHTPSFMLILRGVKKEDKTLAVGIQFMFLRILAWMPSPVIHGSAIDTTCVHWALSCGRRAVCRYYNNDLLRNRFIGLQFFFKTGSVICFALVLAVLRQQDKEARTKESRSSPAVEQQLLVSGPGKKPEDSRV

[1] = substrate: COc1cc2c(cc1OC)[C@@H]1Cc3ccc(OC)c(OC)c3CN1CC2; assay: Cellular uptake and kinetics in S2-hOAT3 vs Mock cells; format: in vitro ADME, human; conditions: other: hOAT3, TDE 0.03-10 μmol/L, 2 min, 37 °C, Eadie-Hofstee, pH 7.4
[2] = 100 μmol/L, substrate if >2-fold of wild type

Molecule: CCCN(CCC)S(=O)(=O)c1ccc(C(=O)O)cc1 [probenecid, reference compound]
effect on the uptake of TDE in kidney slices (mice kidney slices): could inhibit

accumulation in S2-hOAT3, fold higher than wild type (S2-Mock) (hOAT3; [2]): about 2.25 fold | accumulation in HEK293-hOATP1B3 vs HEK293 wild type (hOATP1B3; [2]): 3.31 fold | Vmax (hOATP1B3; hOATP1B3, TDE 0.03-10 μmol/L, 2 min, 37 °C, Eadie-Hofstee): 512.09 pmol/mg protein/min | Km at 2 min (hOATP1B3; human, pH 7.4): 6.72 µM | accumulation of TDE at 37 °C, fold greater than at 4 °C (mice liver slices; liver slices, 30 min): approximately 2.3 fold | accumulation in hOATP1B1-overexpressed cell lines compared to wild type (hOATP1B1; 100 μmol/L): could largely accumulate | accumulation in MDCK-hOAT1, fold higher than in MDCK-Mock (hOAT1): about 1.25 fold | accumulation in HEK293-hOATP2B1 vs HEK293 wild type (hOATP2B1; [2]): less than 2 fold
Molecule: COc1cc2c(cc1OC)[C@@H]1Cc3ccc(OC)c(OC)c3CN1CC2 [TDE, tetrahydropalmatine]

Molecule: CO[C@H]1/C=C/O[C@@]2(C)Oc3c(C)c(O)c4c(O)c(c(/C=N/N5CCN(C)CC5)c(O)c4c3C2=O)NC(=O)/C(C)=C\C=C\[C@H](C)[C@H](O)[C@@H](C)[C@@H](O)[C@@H](C)[C@H](OC(C)=O)[C@@H]1C [Rifampicin, rifampicin, reference compound]
effect on the uptake of TDE in liver slices (mice liver slices; mice liver slices): could inhibit

accumulation of model substrate, fold higher than in Mock cells (hOAT3; 50 nmol/L 3H-ES, 2 min, S2-hOAT3 vs Mock): 5.6 fold | Uptake rate, Control (hOAT3; S2-hOAT3, 50 nmol/L 3H-ES, 2 min): 0.62 ± 0.015∗∗ pmol/mg protein/min | Uptake rate, Control + inhibitor (hOAT3; S2-hOAT3, 50 nmol/L 3H-ES, 2 min, inhibitor not named): 0.29 ± 0.17 pmol/mg protein/min | accumulation of model substrate, fold higher than in Mock cells (hOATP1B3; 50 nmol/L 3H-ES, 2 min, HEK293-hOATP1B3 vs Mock): 4.7 fold | Uptake rate, Control (hOATP1B3; HEK293-hOATP1B3, 50 nmol/L 3H-ES, 2 min): 0.52 ± 0.017∗∗ pmol/mg protein/min | Uptake rate, Control + inhibitor (hOATP1B3; HEK293-hOATP1B3, 50 nmol/L 3H-ES, 2 min, inhibitor not named): 0.24 ± 0.13 pmol/mg protein/min | accumulation of model substrate, fold higher than in Mock cells (hOATP1B1; 50 nmol/L 3H-ES, 2 min, HEK293-hOATP1B1 vs Mock): 10.3 fold | Uptake rate, Control (hOATP1B1; HEK293-hOATP1B1, 50 nmol/L 3H-ES, 2 min): 1.13 ± 0.11∗∗ pmol/mg protein/min | Uptake rate, Control + inhibitor (hOATP1B1; HEK293-hOATP1B1, 50 nmol/L 3H-ES, 2 min, inhibitor not named): 0.35 ± 0.14 pmol/mg protein/min | accumulation of model substrate, fold higher than in Mock cells (hOATP2B1; 50 nmol/L 3H-ES, 2 min, HEK293-hOATP2B1 vs Mock): 4.2 fold | Uptake rate, Control (hOATP2B1; HEK293-hOATP2B1, 50 nmol/L 3H-ES, 2 min): 0.46 ± 0.011∗∗ pmol/mg protein/min | Uptake rate, Control + inhibitor (hOATP2B1; HEK293-hOATP2B1, 50 nmol/L 3H-ES, 2 min, inhibitor not named): 0.19 ± 0.034 pmol/mg protein/min
Molecule: CC12CCC3c4ccc(OS(=O)(=O)O)cc4CCC3C1CCC2=O (stereo not drawn) [3H-ES, 3H-estrone sulfate, reference compound]

B1: hOAT3 (Homo sapiens) (protein)
chain: T1 sequence (Q8TCC7 1-542)
Km [1]: 1.44 µM | Vmax [1]: 188.45 pmol/mg protein/min
